Laboratory results taken from ChEMBL document CHEMBL1255417, “Correlation between in vitro activity of posaconazole and in vivo efficacy against Rhizopus oryzae infection in mice” (Antimicrob Agents Chemother, 2010).
Values after ≈ are worked out from the molar mass of the structure shown. Active and inactive are the calls of the source. The calls are words filed in the database; no cut-off is given here.

Legend:
[1] = test system: Rhizopus arrhizus; experiment: Antifungal activity against drug-susceptible Rhizopus oryzae UTHSC 03-228 by broth microdilution method; assay type: functional
In short: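 Broth microdilution MIC in µg/ml, run per the CLSI (formerly NCCLS) guideline for filamentous fungi, M38-A2.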

[2] = test system: Rhizopus arrhizus; experiment: Antifungal activity against drug-susceptible Rhizopus oryzae UTHSC 04-2159 by broth microdilution method; assay type: functional
In short: (§1)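 CLSI broth microdilution for filamentous fungi (M38-A2); MIC recorded in µg/ml against clinical isolates; breakpoints applied at 24 h.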

[3] = test system: Rhizopus arrhizus; experiment: Antifungal activity against drug-susceptible Rhizopus oryzae UTHSC 06-4035 by broth microdilution method; assay type: functional
In short: (§2)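 Posaconazole MIC in ug/ml, determined by broth microdilution following the CLSI guidelines for moulds (M38-A2).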

[4] = test system: Rhizopus arrhizus; experiment: Antifungal activity against drug-susceptible Rhizopus oryzae UTHSC 03-547 by broth microdilution method; assay type: functional; in short: as §1
[5] = test system: Rhizopus arrhizus; experiment: Antifungal activity against drug-susceptible Rhizopus oryzae UTHSC 06-434 by broth microdilution method; assay type: functional; in short: as §2
[6] = test system: Rhizopus arrhizus; experiment: Antifungal activity against drug-susceptible Rhizopus oryzae UTHSC 06-1301 by broth microdilution method; assay type: functional; in short: as §2
[7] = test system: Rhizopus arrhizus; experiment: Antifungal activity against drug-susceptible Rhizopus oryzae UTHSC 04-1220 by broth microdilution method; assay type: functional; in short: as §1
[8] = test system: Rhizopus arrhizus; experiment: Antifungal activity against drug-susceptible Rhizopus oryzae UTHSC 06-731 at 5 ug by disk diffusion assay; assay type: functional; conditions: read-out: DIZ
[9] = test system: Rhizopus arrhizus; experiment: Antifungal activity against drug-susceptible Rhizopus oryzae UTHSC 06-4152 at 5 ug by disk diffusion assay; assay type: functional; conditions: read-out: DIZ
In short: (§3)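 Neo-Sensitabs tablet diffusion on Mueller-Hinton agar, run per the mould guidelines. Tablets are 9 mm in diameter and carry 5 ug posaconazole. The read-out is the inhibition zone diameter in mm.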

[10] = test system: Rhizopus arrhizus; experiment: Antifungal activity against drug-susceptible Rhizopus oryzae UTHSC 05-2975 at 5 ug by disk diffusion assay; assay type: functional; conditions: read-out: DIZ; in short: as §3
[11] = test system: Rhizopus arrhizus; experiment: Antifungal activity against drug-susceptible Rhizopus oryzae UTHSC 06-1351 at 5 ug by disk diffusion assay; assay type: functional; conditions: read-out: DIZ; in short: as §3
[12] = test system: Rhizopus arrhizus; experiment: Antifungal activity against drug-susceptible Rhizopus oryzae UTHSC 05-3132 at 5 ug by disk diffusion assay; assay type: functional; conditions: read-out: DIZ; in short: as §3
[13] = test system: Rhizopus arrhizus; experiment: Antifungal activity against drug-susceptible Rhizopus oryzae UTHSC 03-547 at 5 ug by disk diffusion assay; assay type: functional; conditions: read-out: DIZ
In short: (§4)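 Neo-Sensitabs tablet diffusion on Mueller-Hinton agar, following guidelines for molds; 9 mm tablets containing 5 µg posaconazole; inhibition zone diameter measured in mm; zone breakpoints applied at 24 h.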

[14] = test system: Rhizopus arrhizus; experiment: Antifungal activity against drug-susceptible Rhizopus oryzae UTHSC 05-197 at 5 ug by disk diffusion assay; assay type: functional; conditions: read-out: DIZ; in short: as §4
[15] = test system: Rhizopus arrhizus; experiment: Antifungal activity against drug-susceptible Rhizopus oryzae UTHSC 06-2457 at 5 ug by disk diffusion assay; assay type: functional; conditions: read-out: DIZ; in short: as §3
[16] = test system: Rhizopus arrhizus; experiment: Antifungal activity against drug-susceptible Rhizopus oryzae UTHSC 03-511 at 5 ug by disk diffusion assay; assay type: functional; conditions: read-out: DIZ; in short: as §4
[17] = test system: Rhizopus arrhizus; experiment: Antifungal activity against drug-susceptible Rhizopus oryzae UTHSC 06-4336 at 5 ug by disk diffusion assay; assay type: functional; conditions: read-out: DIZ; in short: as §3
[18] = test system: Rhizopus arrhizus; experiment: Antifungal activity against drug-intermediate Rhizopus oryzae UTHSC 07-365 at 5 ug by disk diffusion assay; assay type: functional; conditions: UTHSC 07-365, read-out: DIZ
In short: (§5)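 Neo-Sensitabs tablet diffusion on Mueller-Hinton agar, following the guidelines for molds. Tablets were 9 mm in diameter and held 5 µg of drug. The read-out was inhibition zone diameter in mm.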

[19] = test system: Rhizopus arrhizus; experiment: Antifungal activity against drug-intermediate Rhizopus oryzae UTHSC 05-3032 at 5 ug by disk diffusion assay; assay type: functional; conditions: read-out: DIZ; in short: as §5
[20] = test system: Rhizopus arrhizus; experiment: Antifungal activity against drug-intermediate Rhizopus oryzae UTHSC 04-3109 at 5 ug by disk diffusion assay; assay type: functional; conditions: read-out: DIZ; in short: as §5
[21] = test system: Rhizopus arrhizus; experiment: Antifungal activity against drug-susceptible Rhizopus oryzae UTHSC 04-2459 after 24 to 48 hrs; assay type: functional
In short: (§6)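 Minimum fungicidal concentration: 20 µl from each microdilution well showing complete inhibition (optically clear) plated on potato dextrose agar, incubated 35°C for 24 to 48 h; MFC taken as lowest drug concentration giving no growth.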

[22] = test system: Rhizopus arrhizus; experiment: Antifungal activity against drug-susceptible Rhizopus oryzae UTHSC 06-4035 after 24 to 48 hrs; assay type: functional
In short: (§7)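 Minimum fungicidal concentration taken from the broth microdilution plates. From each well with complete inhibition (optically clear), 20 ul is plated on potato dextrose agar. Plates are incubated at 35°C for 24 to 48 h. The MFC is the lowest drug concentration giving no growth.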

[23] = test system: Rhizopus arrhizus; experiment: Antifungal activity against drug-susceptible Rhizopus oryzae UTHSC 03-547 after 24 to 48 hrs; assay type: functional; in short: as §6
[24] = test system: Rhizopus arrhizus; experiment: Antifungal activity against drug-susceptible Rhizopus oryzae UTHSC 05-1817 after 24 to 48 hrs; assay type: functional; in short: as §6
[25] = test system: Rhizopus arrhizus; experiment: Antifungal activity against drug-susceptible Rhizopus oryzae UTHSC 06-434 after 24 to 48 hrs; assay type: functional; in short: as §7
[26] = test system: Rhizopus arrhizus; experiment: Antifungal activity against drug-susceptible Rhizopus oryzae UTHSC 05-3580 after 24 to 48 hrs; assay type: functional; in short: as §7
[27] = test system: Rhizopus arrhizus; experiment: Antifungal activity against drug-susceptible Rhizopus oryzae UTHSC 06-4336 after 24 to 48 hrs; assay type: functional; in short: as §7
[28] = test system: Rhizopus arrhizus; experiment: Antifungal activity against drug-susceptible Rhizopus oryzae UTHSC 03-299 after 24 to 48 hrs; assay type: functional
[29] = test system: Rhizopus arrhizus; experiment: Antifungal activity against drug-susceptible Rhizopus oryzae UTHSC 05-3111 after 24 to 48 hrs; assay type: functional; in short: as §7
[30] = test system: Rhizopus arrhizus; experiment: Antifungal activity against drug-susceptible Rhizopus oryzae UTHSC 03-51 infected in OF1 mouse assessed as increase in mouse survival at 20-30 mg/kg, po bid treated 24 hrs after fungal infection; assay type: functional, organism-based
In short: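 Male OF1 mice (30 g) immunosuppressed 1 day before infection with cyclophosphamide 200 mg/kg i.p. plus 5-fluorouracil 150 mg/kg i.v.; challenged i.v. via tail vein with 2 × 10^4 CFU; oral gavage twice daily for 7 days from 24 h post-challenge; ceftazidime 5 mg/day s.c. days 1–7; untreated controls; 10 mice/group; survival checked daily to day 20.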

[31] = test system: Rhizopus arrhizus; experiment: Antifungal activity against drug-susceptible Rhizopus oryzae UTHSC 03-511 infected in OF1 mouse assessed as reduction in kidney fungal load at 10-30 mg/kg, po bid; assay type: functional, organism-based
In short: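 Immunosuppressed male OF1 mice (cyclophosphamide 200 mg/kg i.p. plus 5-fluorouracil 150 mg/kg i.v., day −1) infected i.v. with 2 × 10^4 CFU; oral gavage twice daily from 24 h post-challenge; 10 mice/group killed day 4; kidneys homogenized in 2 ml saline, 10-fold dilutions plated on potato dextrose agar, 24 h at 35°C for CFU.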

[32] = test system: Rhizopus arrhizus; experiment: Antifungal activity against drug-intermediate Rhizopus oryzae UTHSC 04-3109 infected in OF1 mouse assessed as reduction in kidney fungal load at 10-30 mg/kg, po bid treated 24 hrs after fungal infection; assay type: functional, organism-based
In short: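 Tissue burden in immunosuppressed male OF1 mice, using cyclophosphamide 200 mg/kg i.p. plus 5-fluorouracil 150 mg/kg i.v. on day −1. Mice received 2 × 10^4 CFU i.v. by tail vein, then oral gavage at 10, 20 or 30 mg/kg BID from 24 h post-challenge, with ceftazidime cover; untreated controls. Groups of 10 were killed on day 4. Kidneys and brains were homogenized in 2 ml saline, serially diluted 10-fold, plated on PDA and counted after 24 h at 35°C.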

[33] = test system: Serum; experiment: Drug level in human serum at 400 mg, po bid; assay type: ADME, organism-based; conditions: in vivo
[34] = test system: Rhizopus arrhizus; experiment: Antifungal activity against drug-susceptible Rhizopus oryzae UTHSC 06-1351 after 24 to 48 hrs; assay type: functional; in short: as §7

## CC[C@@H]([C@H](C)O)n1ncn(-c2ccc(N3CCN(c4ccc(OC[C@@H]5CO[C@@](Cn6cncn6)(c6ccc(F)cc6F)C5)cc4)CC3)cc2)c1=O [POSACONAZOLE]
[1]
  MIC: 0.25 µg/mL (≈ 0.357 µM)
[2]
  MIC: 0.5 µg/mL (≈ 0.713 µM)
[3]
  MIC: 0.5 µg/mL (≈ 0.713 µM)
[4]
  MIC: 0.25 µg/mL (≈ 0.357 µM)
[5]
  MIC: 1 µg/mL (≈ 1.43 µM)
[6]
  MIC: 0.5 µg/mL (≈ 0.713 µM)
[7]
  MIC: 0.5 µg/mL (≈ 0.713 µM)
[8]
  zone of inhibition at 5 µg/disc: 17 mm
[9]
  zone of inhibition at 5 µg/disc: 22 mm
[10]
  zone of inhibition at 5 µg/disc: 20 mm
[11]
  zone of inhibition at 5 µg/disc: 25 mm
[12]
  zone of inhibition at 5 µg/disc: 20 mm
[13]
  zone of inhibition at 5 µg/disc: 25 mm
[14]
  zone of inhibition at 5 µg/disc: 21 mm
[15]
  zone of inhibition at 5 µg/disc: 14 mm
[16]
  zone of inhibition at 5 µg/disc: 22 mm
[17]
  zone of inhibition at 5 µg/disc: 20 mm
[18]
  zone of inhibition at 5 µg/disc: 15 mm
[19]
  zone of inhibition at 5 µg/disc: 14 mm
[20]
  zone of inhibition at 5 µg/disc: 14 mm
[21]
  MFC: 0.5 µg/mL (≈ 0.713 µM)
[22]
  MFC: 0.5 µg/mL (≈ 0.713 µM)
[23]
  MFC: 0.5 µg/mL (≈ 0.713 µM)
[24]
  MFC: 2 µg/mL (≈ 2.85 µM)
[25]
  MFC: 1 µg/mL (≈ 1.43 µM)
[26]
  MFC: 1 µg/mL (≈ 1.43 µM)
[27]
  MFC: 1 µg/mL (≈ 1.43 µM)
[28]
  MFC: > 16 µg/mL
[29]
  MFC: 2 µg/mL (≈ 2.85 µM)
[30]
  Activity: Active
[31]
  Activity: Active
[32]
  Activity: Active
[33]
  Drug uptake: < 1 µg/mL
[34]
  MFC: 0.5 µg/mL (≈ 0.713 µM)
